SMILES strings stand for the structures.

A short description of this data set: Toxicity liver stage against HepG2, at 10uM. More on the design: test concentration 10 uM, cell line HepG2-A16-CD81EGFP. In kind it is cell-based. As to conditions: human, HepG2-A16-CD81EGFP cells; read-out: INHIBITION
In short, it runs like this:
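Uninfected HepG2-A16-CD81EGFP cells, 3 × 10^3 per well, 1536-well, plated on prespotted compound at 10 μM final, parasite-free screening media added to match infected plates; puromycin 10 μM positive, DMSO 0.5% negative; run in parallel with 48 h PbLuc assay at 37 °C, 5% CO2; viability by CellTiter-Glo luminescence, normalized to controls.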
Take `Cn1cncc1-c1nnc([C@H]2CCN(Cc3ncc[nH]3)C2)o1`: the cytotoxicity at 10 µM was determined as 1.62%. For `CC(C)(C)C(=O)N1C[C@@H](F)[C@@H](OCc2nc3ccccc3o2)C1`, the cytotoxicity at 10 µM came out at 3.33%.

As to `CC(=O)N1N=C(COc2ccc(Cl)cc2)OC1c1ccccc1` (stereo unspecified), the cytotoxicity at 10 µM was 9.87%. The result for `CCCNc1ccc(C(=O)NCCc2cccc(Cl)c2)cn1` reads 1.17%; that for `O=C(Cc1cc(-c2ccc3c(c2)OCCO3)on1)NCc1ccccn1`, 26.4%. The result for `Cn1cc(S(=O)(=O)NCCc2ccsc2)cn1` reads 5.26%; that for `CN1CC[C@H]2[C@H](C[C@@H](Cn3cncn3)N2c2nccs2)C1`, -144%; that for `Cc1cccc(S(=O)(=O)N2CCCc3c(c(=O)n(C)n3C)C2)c1`, -2.08%. The value for `CS(=O)(=O)N1CC(c2ncn3ccccc23)C1` was 5.6%. Consider `COc1ccc(N2CCN(CC(O)c3cc(C)ccc3C)CC2)cc1` (stereo unspecified), for which the cytotoxicity at 10 µM amounted to 7.25%.

As to `COc1ccc(OC)c(C2SCC(=O)Nc3n[nH]cc32)c1` (stereo unspecified), the cytotoxicity at 10 µM was 12.8%.

As for `Nc1ncccc1C(=O)NCc1cccc(Cl)c1`, the cytotoxicity at 10 µM worked out at 20.5%. With `Nc1ncc(-c2ccc(C(F)(F)F)cc2)c(C2CCCNC2)n1` (stereo unspecified), the cytotoxicity at 10 µM was 27.1%. The value for `CCC1c2ccsc2CCN1Cc1cc2c(cc1OC)OCCO2` (stereo unspecified) was 29.4%; that for `COc1ccc(CNC(Cc2ccsc2)c2ccc(C)cn2)c(OC)c1` (stereo unspecified) was 6.36%; that for `C=C(C)C(=O)N1CCC(C(=O)c2cc(C)cnc2N)CC1` was -2.88%. For `Cc1ccc(F)cc1C(=O)N1CCOCC12CCCC2`, the cytotoxicity at 10 µM was -8.68%. Regarding `N#Cc1ccccc1OCCN1CCC(C(=O)N2CCOCC2)CC1`, the cytotoxicity at 10 µM was -47.2%. The value for `CC1CCCCN1C(=O)Cn1cnc(C#N)n1` (stereo unspecified) was -18.8%; that for `O=C(c1cccnc1O)N1CCOC(c2ccc(Cl)cc2)C1` (stereo unspecified) was 2.6%; that for `c1ccc2oc(N3CCn4c(nnc4C4CC4)C3)nc2c1` was 7.41%. The result for `CC(CNC(=O)CCCn1cncn1)N1CCc2ccccc2C1` (stereo unspecified) reads -130%.

Turning to `Cc1cnn(CC2CCN(CC(O)Cn3cccn3)CC2)c1` (stereo unspecified), the cytotoxicity at 10 µM was -1.66%. For the molecule `CCOc1ccc(C(=O)NCc2ccnc(N3CCCC3)c2)cn1`, the cytotoxicity at 10 µM was determined as 6.62%. The value for `CN(C)C(=O)N1CCC(C(=O)NCCNc2ncccc2C#N)CC1` was 18.3%; that for `O=C(c1cnc(OCC(F)(F)F)c(Cl)c1)N1CCc2ccc(O)cc2C1` was -5.38%.

In the case of `Cc1ccc(NC(=O)CN(C)C(=O)c2ccc(-n3cccc3)nc2)nc1`, the cytotoxicity at 10 µM was determined as 12.4%. The value for `CCN(CCS(=O)(=O)c1ccc(Cl)cc1)Cc1ccc(OC)c(OC)c1` was 31.7%; that for `N#CCCN(Cc1ccco1)C(=O)c1ccc(OCC2CC2)cc1` was -5.87%; that for `Cc1cccc(-c2ccc(C(=O)NCCN3CCOCC3)c(=O)[nH]2)c1` was -5.88%. The value for `c1cc(CNCc2ccnc(N3CCCCC3)c2)c2c(c1)OCCCO2` was 21.4%. The value for `OC(CN(Cc1ccccc1)Cc1ccon1)c1cccs1` (stereo unspecified) was -0.359%. On to `Cc1cnn(CC2CCCN2Cc2coc(-c3ccc(F)cc3)n2)c1` (stereo unspecified), for which the cytotoxicity at 10 µM was -0.953%. The result for `Cc1ccc(C)c(S(=O)(=O)NC(=O)c2cccc3c2OCCO3)c1` reads -4.77%.

With `Cc1cc(N2CCC(N(C)C(=O)c3sccc3C)CC2)nc(C)n1`, the cytotoxicity at 10 µM came out at 25.9%. In the case of `O=C(NC1CCN(c2cc(-n3ccnc3)ncn2)CC1)c1ccncc1`, the cytotoxicity at 10 µM was 5.94%. The value for `CC(Nc1cnn(C)c(=O)c1Cl)c1ccc(F)c(F)c1` (stereo unspecified) was 31.3%.

Consider `Cc1nc(O)ccc1C(=O)N1CCCC1c1nc(-c2ccccc2)n[nH]1` (stereo unspecified), for which the cytotoxicity at 10 µM was determined as 0.636%. The result for `COC(=O)c1cccc(C(=O)N2CCN(C(=O)N(C)C)CC2(C)C)c1` reads 11.9%; that for `CC(NCc1ccsc1)c1ccc(OCc2nccn2C)cc1` (stereo unspecified), -6.37%; that for `Cc1cnn(CCCNC(=O)NC(C)C(=O)Nc2ccccc2)c1` (stereo unspecified), 7.04%. The result for `Cc1cc(F)ccc1N1CCCC(NC(=O)CCCn2ccnc2)C1` (stereo unspecified) reads 3.45%; that for `CN(Cc1cccc(OC(F)(F)F)c1)C(=O)c1cnsn1`, 0.963%; that for `CN1CCCc2cc(NC(=O)N3CCOC(C(N)=O)C3)ccc21` (stereo unspecified), 0.602%.

Consider `CCC(=O)N1CCc2onc(CNS(C)(=O)=O)c2C1`, for which the cytotoxicity at 10 µM is -96.5%. As to `O=C(c1ccccc1F)N1CC[C@@H]2CN(c3ncccn3)CCO[C@@H]2C1`, the cytotoxicity at 10 µM was -78.1%. In the case of `CC(=O)N1Cc2nc(C(=O)NCCc3cccnc3)oc2C1`, the cytotoxicity at 10 µM is -81.8%. `Cc1ccc(CN2CCC3(CC(=O)N(c4ccc5c(c4)OCO5)C3)C2)o1` (stereo unspecified): the cytotoxicity at 10 µM is -70.2%. The result for `Cc1ccccc1CC1(CO)CCCN(c2ncncc2C(C)C)C1` (stereo unspecified) reads -22.2%; that for `O=C(NCC1CCCN(Cc2cccc3nonc23)C1)c1ccc[nH]1` (stereo unspecified), -42.2%; that for `CNc1nc(N2CCN(CC=C(C)C)C(CCO)C2)nc2c1CCC2` (stereo unspecified), -0.6%. The value for `COc1ccc2cc(C3CN(C(=O)COC(C)C)CCO3)ccc2c1` (stereo unspecified) was 7.29%. The value for `CC(C)(C)c1cn(C2CCN(C3CCSC3)CC2)nn1` (stereo unspecified) was -3.99%; that for `CCn1cc(CN2CCCC(c3[nH]ncc3-c3ccc(C)cc3)C2)cn1` (stereo unspecified) was -1.67%; that for `O=C1N(CC2CCCCC2)CCCC1(O)CN1CCc2[nH]ncc2C1` (stereo unspecified) was -5.84%. As to `O=C(CCC1CCN(Cc2ccncc2)CC1)Nc1ccccc1Cl`, the cytotoxicity at 10 µM was -3.9%. For `CC(=O)c1ccc(C(=O)NCc2cccnc2N2CCCC(O)C2)s1` (stereo unspecified), the cytotoxicity at 10 µM was -0.147%. In the case of `O=C(Cc1ccccc1)C1CCCN(Cc2cncn2C2CCCC2)C1` (stereo unspecified), the cytotoxicity at 10 µM is -1.11%. With `CN(Cc1ccc(C2CC(=O)Nc3cc4[nH]ncc4cc32)o1)S(C)(=O)=O` (stereo unspecified), the cytotoxicity at 10 µM is 34.1%.

`FC(F)(F)CCc1ccnc(NCc2csc(N3CCOCC3)n2)n1`: the cytotoxicity at 10 µM was -4.13%. The result for `CC(C)Cc1cc(CNC(=O)c2ccccc2C2CCNC2)no1` (stereo unspecified) reads -45.5%. The result for `CN1CCN(Cc2cnn(-c3ccc(F)cc3)c2)[C@H]2CS(=O)(=O)C[C@H]21` reads 12.8%. As for `CSCCC1c2nc[nH]c2CCN1Cc1ccccc1C(F)(F)F` (stereo unspecified), the cytotoxicity at 10 µM was found to be 1.09%. The result for `CCn1cc(CN2CCCC(COc3ccccc3F)C2)cn1` (stereo unspecified) reads -47.7%; that for `Cc1ccsc1CN(CCN(C)C)C(=O)c1cc2ccccc2[nH]1`, -139%. Take `Cc1cnc(C)c(N2CCCC(CO)(Cc3ccccc3C)C2)n1` (stereo unspecified): the cytotoxicity at 10 µM is -17.2%. For `CCN(CC)S(=O)(=O)N1CCCC(c2nccn2Cc2ccncc2)C1` (stereo unspecified), the cytotoxicity at 10 µM was determined as 9.2%.

With `CC(C)N1CCC2(CCCN(Cc3ccc(F)cc3)C2=O)C1` (stereo unspecified), the cytotoxicity at 10 µM is -28.7%. The result for `O=C(CC1COCCN1S(=O)(=O)c1ccccc1)NCc1ccccn1` (stereo unspecified) reads 4.48%; that for `Fc1ccccc1CN1CCCN(c2ccc3cc[nH]c3n2)CC1`, -15.2%; that for `O=C(NCc1nc(NC2CCCC2)c2cc(Cl)ccc2n1)c1cncs1`, 4.15%. The value for `CN(Cc1nc2ccsc2c(=O)[nH]1)C[C@@H]1CCCN2CCCC[C@H]12` was -7.33%. The value for `COc1ccc(N(c2ccc(OC)cc2)c2ccc(C(=O)O)s2)cc1` was 18.5%; that for `COC(=O)c1ccc(CNCc2cn(C)nc2C)cc1` was -8.55%; that for `Cc1cc(-c2cnc(N3CCN(C)CC3)nc2-c2ccc(C)s2)on1` was -3.68%.

On to `Cc1csc(C2CCCCN2C(=O)c2cc(C(C)C)[nH]n2)n1` (stereo unspecified), for which the cytotoxicity at 10 µM is -1.59%. The result for `Cn1nccc1C1CCN(CC(=O)NCC2CC2)CC1` reads -9.38%; that for `CCNc1cc2c(nn1)CCN(C(=O)c1cc3cc(C)ccc3o1)C2`, -18.7%; that for `Cc1ccc(-c2nc(CCNC(=O)NC3CCC(O)CC3)co2)cc1` (stereo unspecified), -2.3%. The value for `CCn1c(C)cc(C(=O)N2CCc3nnc(N)cc3C2)c1C` was -12.2%. The value for `O=C(CCCc1cccs1)N1CCC(N2CCNC2=O)CC1` was 2.83%; that for `O=C(Cc1ccc2c(c1)CCCC2)NCCc1ccccn1` was 1.9%; that for `CC(C)N(Cc1ccc(C(=O)O)o1)C(C)C` was -1.2%. With `Cc1ncc(CN(Cc2ccccn2)Cc2ccccc2Cl)n1C`, the cytotoxicity at 10 µM is -1.45%. The value for `Cc1cc(C[C@@H]2CCC[C@H]2NCc2ccccc2C(F)(F)F)on1` was 2.8%.

For `N#Cc1ccc(N2CCC3(CCC(=O)N3CCN3CCCC3)CC2)nc1`, the cytotoxicity at 10 µM is -114%. The result for `COc1ncccc1CN1CCC2(CC1)COCCN2C` reads 16.6%; that for `Cc1ccccc1C(=O)N1C[C@@H]2CCN(c3cccnc3)C[C@@H]2C1`, -76.3%. The result for `COc1cc(N2CCC3(CC2)CCN(c2cccnc2)C3=O)ncn1` reads -116%. The result for `O=C1[C@@H]2CCN(Cc3ccoc3)C[C@@H]2OCCN1Cc1cccc(F)c1` reads -98.2%. Turning to `Cn1cc(N2C[C@@H]3CN(CC4CCOCC4)C[C@@H]3C2=O)cn1`, the cytotoxicity at 10 µM stood at 11.1%. For the molecule `Cc1noc(C)c1CN1CCc2ncnc(-c3ccoc3)c2CC1`, the cytotoxicity at 10 µM was -92%. The result for `CCN(C)C1COC2(CCN(C(=O)c3ccc(Cl)cc3)CC2)C1` (stereo unspecified) reads -2.57%; that for `CC(=O)NCC(=O)N1CCn2cc(CN3CCCCC3)nc2C1`, -3.34%. Consider `CC(=O)NCc1nn(C)c2c1CN(Cc1ccsc1)C2`, for which the cytotoxicity at 10 µM is -144%. The value for `CCOCCN1CCN(C=C2NN=C(c3occc3C)O2)CC1` was -50.4%.

Source of the values: ChEMBL document CHEMBL4513216, “Probing the Open Global Health Chemical Diversity Library for Multistage-Active Starting Points for Next-Generation Antimalarials” (ACS Infect Dis, 2020).
